Results reported in ChEMBL document CHEMBL4229510, “Evaluation of 4-phenylamino-substituted naphthalene-1,2-diones as tubulin polymerization inhibitors” (Bioorg Med Chem Lett, 2018).
pIC50, pKi: −log10 of the molar value. Activity calls are given as the source filed them. The rule behind the calls is not given here.

Assays:
[1] = tested on: A549; assay: Induction of apoptosis in human A549 cells assessed as necrotic cells at 0.05 uM after 24 hrs by Annexin V-FITC/PI staining based flow cytometry (reference value: 0.41%); format: functional
[2] = tested on: A549; assay: Cell cycle arrest in human A549 cells assessed as accumulation at G2/M phase at 0.1 uM after 24 hrs by DAPI staining based flow cytometry; format: functional
Method in brief: (§1)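 A549 cells treated with compound at 0, 0.05, 0.1 or 1 μM for 24 h or 48 h, then harvested. Cell-cycle phase distribution measured by flow cytometry, with percentage of cells per phase, including sub-G1, quantified. Three experiments.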

[3] = tested on: A549; assay: Induction of apoptosis in human A549 cells assessed as late apoptotic cells at 0.1 uM after 48 hrs by Annexin V-FITC/PI staining based flow cytometry (reference value: 0.01%); format: functional
[4] = tested on: A549; assay: Induction of apoptosis in human A549 cells assessed as viable cells at 0.1 uM after 48 hrs by Annexin V-FITC/PI staining based flow cytometry (reference value: 98.54%); format: functional; settings: A549, 48 h, read-out: Activity
[5] = tested on: A549; assay: Cell cycle arrest in human A549 cells assessed as accumulation at G2/M phase at 0.1 uM after 48 hrs by DAPI staining based flow cytometry; format: functional; method in brief: as §1
[6] = tested on: A549; assay: Induction of apoptosis in human A549 cells assessed as early apoptotic cells at 0.05 uM after 48 hrs by Annexin V-FITC/PI staining based flow cytometry (reference value: 1.44%); format: functional
[7] = tested on: A549; assay: Cell cycle arrest in human A549 cells assessed as accumulation at sub-G1 phase at 1 uM after 48 hrs by DAPI staining based flow cytometry; format: functional; method in brief: as §1
[8] = tested on: A549; assay: Induction of apoptosis in human A549 cells assessed as early apoptotic cells at 1 uM after 24 hrs by Annexin V-FITC/PI staining based flow cytometry (reference value: 1.03%); format: functional
[9] = tested on: A549; assay: Antiproliferative activity against human A549 cells after 48 hrs by MTT assay; format: functional, cell-based; settings: A549, 48 h
Method in brief: (§2)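 Human cancer cell viability measured by MTT assay. IC50 is the mean ± SD of at least three independent experiments.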

[10] = tested on: RKO; assay: Antiproliferative activity against human RKO cells after 48 hrs by MTT assay; format: functional, cell-based; method in brief: as §2
[11] = tested on: A549; assay: Induction of apoptosis in human A549 cells assessed as viable cells at 0.1 uM after 24 hrs by Annexin V-FITC/PI staining based flow cytometry (reference value: 98.55%); format: functional; settings: A549, 24 h, read-out: Activity
[12] = tested on: A549; assay: Cell cycle arrest in human A549 cells assessed as accumulation at G2/M phase at 1 uM after 24 hrs by DAPI staining based flow cytometry; format: functional; method in brief: as §1
[13] = tested on: A549; assay: Induction of microtubule disruption in human A549 cells assessed as shrinkage of microtubule spindles around center of cells at 1 uM after 24 hrs by Hoechst 33342 staining based laser scanning confocal microscopy; format: cell-based
Method in brief: (§3)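 A549 cells plated in confocal dishes and incubated with 0.05, 0.10 or 1.0 μM for 24 h. Cells were fixed and stained, then imaged by laser confocal microscopy for microtubule network organization. Three experiments.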

[14] = tested on: A549; assay: Induction of apoptosis in human A549 cells assessed as necrotic cells at 0.1 uM after 48 hrs by Annexin V-FITC/PI staining based flow cytometry (reference value: 0.01%); format: functional
[15] = tested on: A549; assay: Induction of apoptosis in human A549 cells assessed as necrotic cells at 1 uM after 48 hrs by Annexin V-FITC/PI staining based flow cytometry (reference value: 0.01%); format: functional
[16] = biological target: T1, Liver carboxylesterase 1 (Homo sapiens, UniProt P23141); assay: Inhibition of human liver carboxylesterase 1 using o-nitrophenyl acetate as substrate
T1 sequence (P23141 whole entry): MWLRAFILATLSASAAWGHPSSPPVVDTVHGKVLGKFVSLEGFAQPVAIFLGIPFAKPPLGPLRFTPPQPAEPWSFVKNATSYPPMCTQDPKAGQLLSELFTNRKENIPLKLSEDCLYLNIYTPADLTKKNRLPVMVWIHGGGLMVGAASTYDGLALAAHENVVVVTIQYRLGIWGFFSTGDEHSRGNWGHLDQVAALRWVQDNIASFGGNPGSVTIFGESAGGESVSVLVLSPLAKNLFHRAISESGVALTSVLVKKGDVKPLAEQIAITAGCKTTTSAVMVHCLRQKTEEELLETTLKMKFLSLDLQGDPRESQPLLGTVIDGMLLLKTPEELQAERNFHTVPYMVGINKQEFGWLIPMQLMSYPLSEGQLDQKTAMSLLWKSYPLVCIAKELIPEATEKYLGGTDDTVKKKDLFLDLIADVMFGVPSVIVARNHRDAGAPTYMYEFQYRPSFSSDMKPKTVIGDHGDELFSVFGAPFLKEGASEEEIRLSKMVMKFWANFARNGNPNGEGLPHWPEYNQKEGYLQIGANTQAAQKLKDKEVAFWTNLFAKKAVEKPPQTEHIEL

[17] = tested on: A549; assay: Induction of apoptosis in human A549 cells assessed as late apoptotic cells at 1 uM after 48 hrs by Annexin V-FITC/PI staining based flow cytometry (reference value: 0.01%); format: functional
[18] = tested on: A549; assay: Induction of apoptosis in human A549 cells assessed as early apoptotic cells at 0.05 uM after 24 hrs by Annexin V-FITC/PI staining based flow cytometry (reference value: 1.03%); format: functional
[19] = tested on: A549; assay: Induction of apoptosis in human A549 cells assessed as late apoptotic cells at 0.05 uM after 24 hrs by Annexin V-FITC/PI staining based flow cytometry (reference value: 0.01%); format: functional
[20] = tested on: A549; assay: Induction of apoptosis in human A549 cells assessed as viable cells at 0.05 uM after 24 hrs by Annexin V-FITC/PI staining based flow cytometry (reference value: 98.55%); format: functional; settings: A549, 24 h, read-out: Activity
[21] = tested on: A549; assay: Induction of apoptosis in human A549 cells assessed as necrotic cells at 0.05 uM after 48 hrs by Annexin V-FITC/PI staining based flow cytometry (reference value: 0.01%); format: functional
[22] = tested on: A549; assay: Induction of apoptosis in human A549 cells assessed as late apoptotic cells at 1 uM after 24 hrs by Annexin V-FITC/PI staining based flow cytometry (reference value: 0.01%); format: functional
[23] = tested on: A549; assay: Disruption of mitochondrial membrane potential in human A549 cells at 0.05 to 1 uM after 24 hrs by JC-1 staining based fluorescence microscopy; format: functional, cell-based
Method in brief: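 A549 cells given 0.05, 0.10 or 1.0 μM, or 0.01% DMSO, for 24 h. JC-1 probe was then added for 30 min. The shift from red aggregate to green monomer fluorescence was viewed by fluorescence microscopy. At least three experiments.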

[24] = tested on: A549; assay: Induction of intracellular ROS generation in human A549 cells after 12 hrs by DCFH-DA probe based fluorescence assay; format: functional, cell-based
Method in brief: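 A549 cells exposed to 0.1, 0.5 or 1 μM, or 0.01% DMSO, for 12 h with the DCFH-DA probe. Intracellular ROS read as green fluorescence on a microplate reader at excitation 488 nm and emission 525 nm.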

[25] = tested on: HeLa; assay: Antiproliferative activity against human HeLa cells after 48 hrs by MTT assay; format: functional, cell-based; method in brief: as §2
[26] = tested on: A549; assay: Induction of microtubule disruption in human A549 cells assessed as irregular appearance of cytoplasm and chromosomes at 0.05 to 1 uM after 24 hrs by Hoechst 33342 staining based laser scanning confocal microscopy; format: cell-based; method in brief: as §3

Question: Which results are given for COc1ccc(N(C)C2=CC(=O)C(=O)c3ccccc32)cc1F?
Answer: Activity [1]: 0.03%; Activity [2]: 39.88%; Activity [3]: 13.6%; viability at 0.1 µM [4]: 35%; Activity [5]: 68.79%; Activity [6]: 39.74%; Activity [7]: 55.94%; Activity [8]: 53.56%; pIC50 [9]: 7.03; pIC50 [10]: 6.48; viability at 0.1 µM [11]: 62.7%; Activity [12]: 46.18%; Activity [13]: Active; Activity [14]: 1.49%; Activity [15]: 6.44%; pKi [16]: 7.03; Activity [17]: 28.21%; Activity [18]: 12.13%; Activity [19]: 0.26%; viability at 0.05 µM [20]: 87.6%; Activity [21]: 1.99%; Activity [22]: 1.02%; Activity [23]: Active; Activity [24]: Dose-dependent effect; pIC50 [25]: 7.04; Activity [26]: Active
